Source: ChEMBL document CHEMBL4184260, “Fluorous-tag assisted synthesis of a glycosaminoglycan mimetic tetrasaccharide as a high-affinity FGF-2 and midkine ligand” (Bioorg Med Chem, 2018)
pIC50: −log10 of the molar value.

Experiments:
Midkine = molecular target: T1, Midkine (Homo sapiens, UniProt P21741); experiment: Inhibition of fluorescein labelled heparin-like hexasaccharide probe binding to recombinant human midkine after 5 mins by fluorescence polarization assay
T1 sequence (P21741 whole entry): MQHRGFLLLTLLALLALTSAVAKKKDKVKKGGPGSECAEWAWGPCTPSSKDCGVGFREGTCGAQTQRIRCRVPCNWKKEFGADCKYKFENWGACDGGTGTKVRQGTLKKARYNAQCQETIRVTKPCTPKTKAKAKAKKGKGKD
Procedure, shortened: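 Recombinant human midkine at 63 nM final with 10 nM fluorescein-labelled heparin-like hexasaccharide probe in PBS (10 mM, pH 7.4) plus 0.5% BSA. […] Shaken 5 min in the dark; polarization read at ex 485 / em 535 nm. Triplicate wells averaged, one-site competition fit for IC50. At least three independent experiments.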

[1] = molecular target: Fibroblast growth factor 2 (Homo sapiens, UniProt P09038); experiment: Inhibition of fluorescein labelled heparin-like hexasaccharide probe binding to recombinant human FGF-2 after 5 mins by fluorescence polarization assay
[2] = Solubility of the compound in PBS buffer at 100 uM at pH 7.4 in presence of 1% DMSO; assay type: physicochemical; conditions: pH 7.4, 100 µM

Fibroblast growth factor 2, sequence (P09038 143-288 limits assumed): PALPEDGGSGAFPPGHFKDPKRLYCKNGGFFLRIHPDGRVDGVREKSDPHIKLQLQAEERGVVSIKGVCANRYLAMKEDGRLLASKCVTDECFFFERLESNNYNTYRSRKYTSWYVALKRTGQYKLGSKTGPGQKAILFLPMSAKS

pIC50 (Midkine)	pIC50 [1]	solubility [2]	Structure (SMILES)
5.89	4.38	–	COc1ccc(O[C@@H]2O[C@H](C(=O)OCc3ccccc3)[C@@H](O[C@@H]3O[C@H](COS(=O)(=O)O)[C@@H](OS(=O)(=O)O)[C@H](O[C@@H]4O[C@H](C(=O)OCc5ccccc5)[C@@H](O[C@@H]5O[C@H](COS(=O)(=O)O)[C@@H](OS(=O)(=O)O)[C@H](OC(=O)CCC(C)=O)[C@H]5NC(=O)C(F)(F)F)[C@H](OCc5ccccc5)[C@H]4OC(=O)c4ccccc4)[C@H]3NC(=O)C(F)(F)F)[C@H](OCc3ccccc3)[C@H]2OC(=O)c2ccccc2)cc1
–	–	Soluble	COc1ccc(O[C@@H]2O[C@H](COC(=O)CCC(F)(F)C(F)(F)C(F)(F)C(F)(F)C(F)(F)C(F)(F)C(F)(F)C(F)(F)F)[C@@H](O[C@@H]3O[C@H](CO[SH+]([O-])(O)O)[C@@H](O[SH+]([O-])(O)O)[C@H](O[C@@H]4O[C@H](COC(=O)C(C)(C)C)[C@@H](O[C@@H]5O[C@H](CO[SH+]([O-])(O)O)[C@@H](O[SH+]([O-])(O)O)[C@H](OC(=O)CCC(C)=O)[C@H]5N5C(=O)c6ccccc6C5=O)[C@H](OCc5ccccc5)[C@H]4OC(=O)c4ccccc4)[C@H]3N3C(=O)c4ccccc4C3=O)[C@H](OCc3ccccc3)[C@H]2OC(=O)c2ccccc2)cc1
3.60	3.57	–	COc1ccc(O[C@@H]2O[C@H](C(=O)O)[C@@H](O[C@@H]3O[C@H](COS(=O)(=O)O)[C@@H](OS(=O)(=O)O)[C@H](O[C@@H]4O[C@H](C(=O)O)[C@@H](O[C@@H]5O[C@H](COS(=O)(=O)O)[C@@H](OS(=O)(=O)O)[C@H](O)[C@H]5NC(C)=O)[C@H](O)[C@H]4O)[C@H]3NC(C)=O)[C@H](O)[C@H]2O)cc1
